Published values of several laboratories.
Each line is one published result; the experiments were not run side by side.
Target: Casein kinase II subunit alpha' (CSNK2A2, Homo sapiens, UniProt P19784)

Structure (SMILES)	effect on	technique	tested at	remaining binding [%]
CCN1CCN(Cc2ccc(C(=O)Nc3ccc(C)c(Oc4ccc5c(c4)CC(=O)N5)c3)cc2C(F)(F)F)CC1	binding	competition with immobilised ligand	1 µM	95
Cn1cc(Cl)c2c(Oc3c(F)cc(Nc4cc(Cl)nc(N)n4)cc3F)ccnc21	cell-free assay	competition with immobilised ligand	0.1 µM	89
C=CC(=O)N1CCC(C(=O)NCC(=O)N2CCN(c3nc(-c4cnc(N)nc4C(F)F)nc(N4CCOCC4)n3)CC2)CC1	binding	competition with immobilised ligand	1 µM	100
C[C@H]1CCN(c2nccc(-c3cnn4ncccc34)n2)C1	binding		1 µM	56
CO[C@@H](C)c1c(Nc2ccc([C@@H](N(C)C(=O)C3CCS(=O)(=O)CC3)C(F)(F)F)cc2)cnc2cc(Cl)nn12	cell-free assay	competition with immobilised ligand	1 µM	100
CN(c1nccc(-c2cnn3ncccc23)n1)C1CC1	binding		1 µM	100
COc1cnc(Nc2cccc(S(N)(=O)=O)c2)nc1N1CCN(c2ccccc2)CC1	binding	competition with immobilised ligand	1 µM	90
C[C@H](c1ccc(F)cc1)N(Cc1cccc(C(=O)O)c1)C(=O)c1cnc2ccccc2c1	cell-free assay	competition with immobilised ligand	1 µM	86
O=C(NCC1CCOCC1)c1n[nH]cc1NC(=O)c1c(F)cccc1F	binding	competition with immobilised ligand	1 µM	76
COc1ncc2cc3ccccc3nc2c1C#N	cell-free assay	competition with immobilised ligand	5 µM	97
Cc1cnn2ncc(-c3ccnc(N(C)C)n3)c2c1	binding		1 µM	69
O=C(c1ccc(Nc2ncc(Cl)c(-c3ccc(Cl)s3)n2)cc1)N1CCC(N2CCCC2)CC1	binding	competition with immobilised ligand	1 µM	0.15
Nc1ncc2c(n1)-c1c([nH]c3ccc(C#CC4CC4)cc13)CCCC2	binding	competition with immobilised ligand	1 µM	82
O=C(NCCCN1CCOCC1)c1ccc(Nc2nccc(-c3cc4ccccc4s3)n2)cc1	binding	competition with immobilised ligand	1 µM	19
F[C@@H]1CCN(c2nccc(-c3cnn4ncccc34)n2)C1	binding		1 µM	100
CC(C)(O)c1cncc(-c2nc3ccc(F)cc3n2C2CC2)c1	cell-free assay	competition with immobilised ligand	1 µM	100
c1cnn2ncc(-c3ccnc(N4CCC45COC5)n3)c2c1	binding		1 µM	24
Cc1c(NC(=O)c2cc(C(N)=O)nc3cc(F)ccc23)c(C(F)(F)F)nn1Cc1ccc(C#N)cc1	cell-free assay	competition with immobilised ligand	1 µM	100
CN(CCCC(F)(F)F)c1nccc(-c2cnn3ncccc23)n1	binding		1 µM	92
CN([C@@H]1CCc2c(CC(=O)O)c3cc(S(C)(=O)=O)ccc3n2C1)S(=O)(=O)c1ccc(F)cc1	cell-free assay	competition with immobilised ligand	1 µM	100
O=C(NCCCN1CCOCC1)c1ccc(Nc2ncc(Cl)c(-c3ccc(Cl)s3)n2)cc1	binding	competition with immobilised ligand	1 µM	0.2
N[C@@H]1CCN(c2nccc(-c3cnn4ncccc34)n2)C1	binding		1 µM	100
